One data set concerns the target mu-delta heteromer (Homo sapiens, UniProt P35372+P41143). Description: immunocytochemical trafficking. The class given is cell-based. Particulars: ligand 1 μM, 30 minutes at 37°C, HEK-293 cells with FL-mu and HA-delta.
In data set [1] the target is mu/delta opioid receptors (Homo sapiens, UniProt P35372+P41143). The data set is classed as cell-based. The note with it: mu/delta HEK-293 cells. The method, boiled down: (§1)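 Calcium release measured in HEK-293 cells stably expressing mu, or both mu and delta, opioid receptors. The dual-transfected cells came from an outside lab, and cDNA for the chimeric Gα subunit Δ6-Gαqi4-myr was used. Signal was read as fluorescence in relative fluorescence units, giving EC50 and ΔRFU. Where a mu agonist and a delta antagonist were combined, they were co-administered at equimolar levels rather than given as a pretreatment.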

The target of the next data set is mu opioid receptors (Homo sapiens, UniProt P35372). The class given is cell-based. Particulars: mu HEK-293 cells. The method in brief:
as §1

The conditions of data set [2]: cited from earlier work.
For data set [3] the following is noted: cited from earlier work. The source holds these as a separate data set.

mu opioid receptors, sequence (P35372 whole entry): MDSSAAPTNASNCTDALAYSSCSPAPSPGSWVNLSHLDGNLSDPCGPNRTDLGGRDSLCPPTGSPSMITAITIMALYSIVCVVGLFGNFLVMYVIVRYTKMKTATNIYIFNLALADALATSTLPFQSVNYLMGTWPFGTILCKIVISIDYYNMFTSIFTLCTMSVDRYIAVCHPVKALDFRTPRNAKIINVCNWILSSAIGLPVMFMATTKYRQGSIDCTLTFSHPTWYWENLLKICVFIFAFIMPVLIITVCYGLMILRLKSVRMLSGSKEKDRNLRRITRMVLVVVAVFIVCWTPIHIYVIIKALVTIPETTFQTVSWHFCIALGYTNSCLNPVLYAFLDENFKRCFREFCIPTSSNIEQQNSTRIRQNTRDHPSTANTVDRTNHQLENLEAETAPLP
mu/delta opioid receptors, sequence (P35372 whole entry): as above
mu/delta opioid receptors, sequence (P41143 whole entry): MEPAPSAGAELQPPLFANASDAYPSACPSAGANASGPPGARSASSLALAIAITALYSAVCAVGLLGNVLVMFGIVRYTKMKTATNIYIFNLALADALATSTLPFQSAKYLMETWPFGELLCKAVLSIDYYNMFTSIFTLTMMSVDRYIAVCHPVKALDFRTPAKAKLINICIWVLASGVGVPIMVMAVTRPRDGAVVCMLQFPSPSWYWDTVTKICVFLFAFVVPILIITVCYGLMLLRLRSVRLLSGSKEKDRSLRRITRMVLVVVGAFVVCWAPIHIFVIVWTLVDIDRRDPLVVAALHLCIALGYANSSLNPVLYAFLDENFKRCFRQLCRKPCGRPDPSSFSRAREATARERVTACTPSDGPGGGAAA
mu-delta heteromer, sequence (P35372 whole entry): as the sequence (P35372 whole entry) above
mu-delta heteromer, sequence (P41143 whole entry): as the sequence (P41143 whole entry) above

Turning to `CN1CC[C@]23c4c5ccc(O)c4O[C@H]2[C@H](NC(=O)COCC(=O)NCCCCCCCNC(=O)COCC(=O)Nc2cccc4c6c([nH]c24)[C@@H]2Oc4c(O)ccc7c4[C@@]24CCN(CC2CC2)[C@@H](C7)[C@]4(O)C6)CC[C@@]3(O)[C@H]1C5` [MDAN-21], the “internalization of mu and delta cell-surface opioid receptors” value at mu-delta heteromer is given as “did not produce significant internalization”. Also, the “calcium release ΔRFU” value in data set [1] came to 468 RFU; at mu opioid receptors, 420 RFU. Further, the EC50 in data set [1] (read-out: calcium release EC50) was 412 nM; on mu opioid receptors (read-out: calcium release EC50), 851 nM. Moreover, in data set [2], the antinociception entry was “potent antinociception”. Further, in data set [2], the physical dependence result was “without tolerance, physical dependence, or place preference”. The tolerance entry in data set [2] (mice) is “does not produce tolerance”. Besides, the place preference result in data set [3] is “without tolerance, physical dependence, or place preference”.

Broadly, the EC50 is the concentration that produces a half-maximal response.

(Values after publication PMC5060010 (ACS chemical biology, 2013).)
